Here are results for 1 compound from ChEMBL document CHEMBL2331221, “Potent elastase inhibitors from cyanobacteria: structural basis and mechanisms mediating cytoprotective and anti-inflammatory effects in bronchial epithelial cells” (J Med Chem, 2013).

Activity calls are given as the source filed them. No cut-off for these calls is given here.

Experiment [1] deals with Matrix metalloproteinase-14 (Homo sapiens) (UniProt P50281). The experiment can be described thus: Inhibition of MMP14 (unknown origin) using (5-FAM/QXLTM) FRET peptide substrate assessed as residual activity at 10 uM incubated for 15 mins prior to substrate addition measured for 2 hrs. In a few lines: (§1)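 Protease panel screen: enzyme and test inhibitor preincubated 15 min in the enzyme's reaction buffer, then substrate added. Reaction followed for 2 h, and activity was taken from the initial linear portion of the progress-curve slope. Enzyme, substrate, buffer and detection conditions for each target are given only in the paper's supporting table.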

For experiment [2], the target named is Stromelysin-1 (Homo sapiens) (UniProt P08254). The experiment in a line: Inhibition of MMP3 (unknown origin) using (5-FAM/QXLTM) FRET peptide substrate assessed as residual activity at 10 uM incubated for 15 mins prior to substrate addition measured for 2 hrs. In a few lines:
as §1

Another experiment addresses Kallikrein-12 (Homo sapiens, UniProt Q9UKR0). The experiment can be described thus: Inhibition of Kallikrein-12 (unknown origin) using VPR-AMC substrate incubated for 15 mins prior to substrate addition measured for 2 hrs. In a few lines:
as §1

Experiment [3] can be described thus: Inhibition of human pancreatic Chymotrypsin using Suc-AAPF-pNa substrate incubated for 15 mins prior to substrate addition measured for 2 hrs. In a few lines:
(§2)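 Protease panel screen: enzyme and inhibitor preincubated 15 min in reaction buffer, then substrate added; reaction followed for 2 h and the initial linear part of the progress curve used for activity. Enzyme, substrate, buffer and detection details are given only in a supporting table.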

The subject of the next experiment is Hepacivirus hominis. The experiment can be described thus: Inhibition of Hepatitis C virus NS3/4A protease using Anaspec EnzoLyte substrate assessed as residual activity at 10 uM incubated for 15 mins prior to substrate addition measured for 2 hrs. In a few lines:
as §1

Experiment [4] addresses Angiotensin-converting enzyme (Homo sapiens) (UniProt P12821). The experiment can be described thus: Inhibition of ACE1 (unknown origin) using MCA-RPPGFSAFK(Dnp) substrate assessed as residual activity at 10 uM incubated for 15 mins prior to substrate addition measured for 2 hrs. In a few lines:
as §1

Experiment [5] concerns the target Matrilysin (Homo sapiens) (UniProt P09237). The experiment can be described thus: Inhibition of MMP7 (unknown origin) using (5-FAM/QXLTM) FRET peptide substrate assessed as residual activity at 10 uM incubated for 15 mins prior to substrate addition measured for 2 hrs. In a few lines: as §2
Experiment [6] is described as follows: Inhibition of porcine pancreatic elastase using Suc-AAA-pNa substrate incubated for 15 mins prior to substrate addition measured for 2 hrs. Set-up: species or system Sus scrofa. In a few lines:
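Elastase preincubated with test compound (DMSO) in Tris-HCl pH 8.0 for 15 min at room temperature; N-succinyl-Ala-Ala-Ala-p-nitroanilide then added (2 mM stock in Tris-HCl pH 8.0). Absorbance at 405 nm recorded every 30 s; activity as initial slope, percent of uninhibited reaction.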

Experiment [7] addresses Cathepsin E (Homo sapiens) (UniProt P14091). The experiment in a line: Inhibition of Cathepsin E (unknown origin) using MCA-KPILFFRLK(Dnp)-D-R-NH2 substrate assessed as residual activity at 10 uM incubated for 15 mins prior to substrate addition measured for 2 hrs. In a few lines:
as §1

In experiment [8] the target is Pro-cathepsin H (Homo sapiens) (UniProt P09668). The experiment can be described thus: Inhibition of Cathepsin H (unknown origin) using R-AMC substrate assessed as residual activity at 10 uM incubated for 15 mins prior to substrate addition measured for 2 hrs. In a few lines: as §1
Chain of Pro-cathepsin H (Homo sapiens) (P09668 116-335 limits assumed, other chains not shown): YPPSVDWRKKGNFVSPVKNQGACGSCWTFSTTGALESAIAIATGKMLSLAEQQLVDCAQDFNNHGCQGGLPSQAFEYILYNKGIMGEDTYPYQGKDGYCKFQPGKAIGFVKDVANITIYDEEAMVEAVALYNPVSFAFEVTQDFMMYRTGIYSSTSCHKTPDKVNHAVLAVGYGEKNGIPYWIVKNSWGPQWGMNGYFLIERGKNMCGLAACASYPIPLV
Experiment [9] has as its target T1, Neutrophil elastase (Homo sapiens) (UniProt P08246).
T1 sequence (whole entry): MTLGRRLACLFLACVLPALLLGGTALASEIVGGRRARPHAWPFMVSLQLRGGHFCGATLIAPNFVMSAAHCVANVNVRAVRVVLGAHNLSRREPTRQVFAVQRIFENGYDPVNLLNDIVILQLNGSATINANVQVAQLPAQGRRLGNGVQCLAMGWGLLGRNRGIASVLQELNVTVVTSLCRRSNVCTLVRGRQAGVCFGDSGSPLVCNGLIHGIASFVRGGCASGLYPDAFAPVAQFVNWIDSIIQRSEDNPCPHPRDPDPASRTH
As to conditions: 10 uM.

For another experiment, the target named is Papain (Carica papaya) (UniProt P00784). The experiment can be described thus: Inhibition of papaya Papain using Z-FR-AMC substrate assessed as residual activity at 10 uM incubated for 15 mins prior to substrate addition measured for 2 hrs. In a few lines: as §2
Chain of Papain (Carica papaya) (P00784 whole entry): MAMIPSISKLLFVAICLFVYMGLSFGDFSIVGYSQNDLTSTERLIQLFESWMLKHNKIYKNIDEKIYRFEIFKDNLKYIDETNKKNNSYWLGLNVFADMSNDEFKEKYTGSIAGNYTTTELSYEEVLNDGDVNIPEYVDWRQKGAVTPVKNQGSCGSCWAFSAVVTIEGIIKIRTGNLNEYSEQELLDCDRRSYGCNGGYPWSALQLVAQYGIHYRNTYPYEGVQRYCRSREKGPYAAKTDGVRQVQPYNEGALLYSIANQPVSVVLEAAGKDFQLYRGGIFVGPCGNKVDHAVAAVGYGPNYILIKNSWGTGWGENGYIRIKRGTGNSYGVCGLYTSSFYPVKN
For a further experiment, the species on record is Homo sapiens. The experiment in a line: Inhibition of human pancreatic chymotrypsin assessed as proteolysis using N-succinyl-Ala-Ala-Pro-Phe-p-nitroanilide substrate incubated at 10 uM for 30 mins prior to substrate addition. Set-up: scale not given: the % may be the effect or the level left. In a few lines: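 Pancreatic chymotrypsin, bovine at 100 μg/mL or human at 50 μg/mL; reaction buffer, enzyme and inhibitor (DMSO) incubated 30 min at room temperature, then substrate added (bovine: N-succinyl-Gly-Gly-Phe-pNA; human: N-succinyl-Ala-Ala-Pro-Phe-pNA). Absorbance read at 405 nm; activity from reaction slope relative to solvent control.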

In experiment [10] the target is Urokinase-type plasminogen activator (Homo sapiens) (UniProt P00749). The experiment can be described thus: Inhibition of Urokinase (unknown origin) using Bz-b-Ala-Gly-Arg-AMC.AcOH substrate assessed as residual activity at 10 uM incubated for 15 mins prior to substrate addition measured for 2 hrs. In a few lines: as §2
Experiment [11] addresses Cathepsin S (Homo sapiens) (UniProt P25774). The experiment in a line: Inhibition of Cathepsin S (unknown origin) using Z-FR-AMC substrate assessed as residual activity at 10 uM incubated for 15 mins prior to substrate addition measured for 2 hrs. In a few lines: as §1
Experiment [12] has as its target Coagulation factor VII (Homo sapiens) (UniProt P08709). The experiment can be described thus: Inhibition of Factor-7a (unknown origin) using Z-VVR-AMC substrate assessed as residual activity at 10 uM incubated for 15 mins prior to substrate addition measured for 2 hrs. In a few lines:
as §1

The target in experiment [13] is Interstitial collagenase (Homo sapiens) (UniProt P03956). The experiment in a line: Inhibition of MMP1 (unknown origin) using (5-FAM/QXLTM) FRET peptide substrate assessed as residual activity at 10 uM incubated for 15 mins prior to substrate addition measured for 2 hrs. In a few lines: as §1
Chain of Interstitial collagenase (Homo sapiens) (P03956 whole entry): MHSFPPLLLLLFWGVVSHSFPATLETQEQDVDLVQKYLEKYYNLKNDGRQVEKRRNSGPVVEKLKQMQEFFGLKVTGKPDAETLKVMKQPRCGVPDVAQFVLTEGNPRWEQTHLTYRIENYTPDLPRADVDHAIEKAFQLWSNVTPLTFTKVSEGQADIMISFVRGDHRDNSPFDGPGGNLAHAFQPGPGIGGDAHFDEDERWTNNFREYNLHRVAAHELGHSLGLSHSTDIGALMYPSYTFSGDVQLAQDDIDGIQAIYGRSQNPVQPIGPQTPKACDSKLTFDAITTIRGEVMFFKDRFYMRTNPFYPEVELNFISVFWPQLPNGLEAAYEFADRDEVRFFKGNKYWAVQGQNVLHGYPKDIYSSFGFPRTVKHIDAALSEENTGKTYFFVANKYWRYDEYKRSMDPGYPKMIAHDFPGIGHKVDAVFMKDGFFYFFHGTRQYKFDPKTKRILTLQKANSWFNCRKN

Chain of Matrilysin (Homo sapiens) (P09237 whole entry): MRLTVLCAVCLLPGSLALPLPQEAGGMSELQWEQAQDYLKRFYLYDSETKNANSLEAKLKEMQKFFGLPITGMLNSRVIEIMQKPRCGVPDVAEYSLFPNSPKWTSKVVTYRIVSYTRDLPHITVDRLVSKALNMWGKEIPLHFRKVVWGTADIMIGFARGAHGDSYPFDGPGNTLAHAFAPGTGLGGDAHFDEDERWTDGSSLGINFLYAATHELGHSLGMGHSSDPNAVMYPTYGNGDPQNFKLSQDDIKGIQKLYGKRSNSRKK
Chain of Stromelysin-1 (Homo sapiens) (P08254 100-477 limits assumed): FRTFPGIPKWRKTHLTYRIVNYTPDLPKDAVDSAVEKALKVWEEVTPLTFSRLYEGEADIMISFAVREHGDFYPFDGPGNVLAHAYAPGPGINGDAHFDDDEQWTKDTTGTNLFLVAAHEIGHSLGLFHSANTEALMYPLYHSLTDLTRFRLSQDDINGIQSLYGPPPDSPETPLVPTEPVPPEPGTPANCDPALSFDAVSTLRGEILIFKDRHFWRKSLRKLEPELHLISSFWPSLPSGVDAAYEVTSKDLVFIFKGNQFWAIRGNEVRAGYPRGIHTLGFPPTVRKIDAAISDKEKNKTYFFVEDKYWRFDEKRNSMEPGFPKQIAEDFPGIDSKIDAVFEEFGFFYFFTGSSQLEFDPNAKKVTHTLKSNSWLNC
Chain of Cathepsin S (Homo sapiens) (P25774 115-331 limits assumed): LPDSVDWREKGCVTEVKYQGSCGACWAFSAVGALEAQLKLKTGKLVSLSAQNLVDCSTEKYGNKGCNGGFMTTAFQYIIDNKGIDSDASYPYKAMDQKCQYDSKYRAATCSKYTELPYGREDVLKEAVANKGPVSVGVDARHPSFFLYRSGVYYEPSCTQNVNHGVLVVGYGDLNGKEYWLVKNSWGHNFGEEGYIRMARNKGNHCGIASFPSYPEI
Chain of Coagulation factor VII (Homo sapiens) (P08709 61-212 limits assumed): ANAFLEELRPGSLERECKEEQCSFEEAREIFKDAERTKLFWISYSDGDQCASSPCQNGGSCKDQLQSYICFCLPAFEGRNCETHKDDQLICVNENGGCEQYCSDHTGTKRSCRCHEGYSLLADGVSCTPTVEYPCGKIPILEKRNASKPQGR
Chain of Coagulation factor VII (Homo sapiens) (P08709 213-466 limits assumed): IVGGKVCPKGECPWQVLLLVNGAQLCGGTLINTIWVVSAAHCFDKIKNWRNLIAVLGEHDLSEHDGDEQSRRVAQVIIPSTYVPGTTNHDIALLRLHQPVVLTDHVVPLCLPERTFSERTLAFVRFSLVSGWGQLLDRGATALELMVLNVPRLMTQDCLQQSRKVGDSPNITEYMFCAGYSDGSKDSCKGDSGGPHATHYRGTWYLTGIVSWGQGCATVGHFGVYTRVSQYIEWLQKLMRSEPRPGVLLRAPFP
Chain of Kallikrein-12 (Q9UKR0 whole entry): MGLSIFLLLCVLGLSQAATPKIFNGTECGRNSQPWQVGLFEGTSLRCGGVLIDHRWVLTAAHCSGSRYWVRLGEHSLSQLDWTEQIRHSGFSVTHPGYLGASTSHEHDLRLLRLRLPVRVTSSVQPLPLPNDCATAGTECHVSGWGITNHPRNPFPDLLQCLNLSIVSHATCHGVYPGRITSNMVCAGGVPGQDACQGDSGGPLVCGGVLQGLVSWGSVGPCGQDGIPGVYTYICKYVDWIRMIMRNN
Chain of Angiotensin-converting enzyme (Homo sapiens) (P12821 whole entry): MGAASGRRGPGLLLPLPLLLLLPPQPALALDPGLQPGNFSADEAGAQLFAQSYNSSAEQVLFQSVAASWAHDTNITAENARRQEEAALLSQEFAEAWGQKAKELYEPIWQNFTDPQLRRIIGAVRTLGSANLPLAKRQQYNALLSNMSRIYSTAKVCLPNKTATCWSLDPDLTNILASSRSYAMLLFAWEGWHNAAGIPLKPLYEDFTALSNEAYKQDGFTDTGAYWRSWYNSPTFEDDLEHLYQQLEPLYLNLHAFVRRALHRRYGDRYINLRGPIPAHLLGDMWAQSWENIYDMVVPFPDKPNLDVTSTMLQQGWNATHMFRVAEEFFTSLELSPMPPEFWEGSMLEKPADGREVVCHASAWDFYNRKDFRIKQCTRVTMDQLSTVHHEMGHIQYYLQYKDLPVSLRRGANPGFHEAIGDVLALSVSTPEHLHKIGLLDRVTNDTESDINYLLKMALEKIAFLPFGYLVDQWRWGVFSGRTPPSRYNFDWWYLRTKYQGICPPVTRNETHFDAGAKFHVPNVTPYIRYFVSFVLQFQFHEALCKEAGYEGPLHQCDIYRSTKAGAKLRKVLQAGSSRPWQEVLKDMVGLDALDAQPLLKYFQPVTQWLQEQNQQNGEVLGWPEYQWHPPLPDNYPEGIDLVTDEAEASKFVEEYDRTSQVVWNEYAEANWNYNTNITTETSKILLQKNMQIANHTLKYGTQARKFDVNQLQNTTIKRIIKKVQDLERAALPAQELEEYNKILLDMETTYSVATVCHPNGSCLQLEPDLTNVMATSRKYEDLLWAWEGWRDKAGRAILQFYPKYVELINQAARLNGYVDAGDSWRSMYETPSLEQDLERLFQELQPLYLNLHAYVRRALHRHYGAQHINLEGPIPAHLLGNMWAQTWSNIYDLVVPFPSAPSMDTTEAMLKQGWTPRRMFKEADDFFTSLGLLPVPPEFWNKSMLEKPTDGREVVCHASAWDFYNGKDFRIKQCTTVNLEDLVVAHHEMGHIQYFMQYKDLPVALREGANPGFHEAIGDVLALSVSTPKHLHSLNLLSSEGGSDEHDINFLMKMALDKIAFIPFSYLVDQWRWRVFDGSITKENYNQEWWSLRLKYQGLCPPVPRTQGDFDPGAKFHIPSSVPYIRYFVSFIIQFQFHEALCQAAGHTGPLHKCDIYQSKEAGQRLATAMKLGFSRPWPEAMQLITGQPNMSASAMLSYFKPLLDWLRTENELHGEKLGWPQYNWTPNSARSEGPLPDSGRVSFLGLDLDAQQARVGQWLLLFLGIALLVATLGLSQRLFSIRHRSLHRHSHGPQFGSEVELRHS
Chain of Cathepsin E (Homo sapiens) (P14091 whole entry): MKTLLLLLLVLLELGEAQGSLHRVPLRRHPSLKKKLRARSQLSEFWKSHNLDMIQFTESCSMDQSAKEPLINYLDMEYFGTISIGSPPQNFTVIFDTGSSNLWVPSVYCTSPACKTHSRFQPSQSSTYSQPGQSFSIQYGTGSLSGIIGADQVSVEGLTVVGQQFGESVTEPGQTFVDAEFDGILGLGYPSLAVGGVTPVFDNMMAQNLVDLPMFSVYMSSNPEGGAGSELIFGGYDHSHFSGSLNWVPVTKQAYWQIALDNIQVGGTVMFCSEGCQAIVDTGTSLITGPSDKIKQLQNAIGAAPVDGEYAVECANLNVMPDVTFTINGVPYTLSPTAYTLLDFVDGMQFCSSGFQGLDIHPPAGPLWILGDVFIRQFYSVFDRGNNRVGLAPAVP

With `C/C=C1\NC(=O)[C@@H](NC(=O)[C@@H](NC(=O)[C@@H](COS(=O)(=O)[O-])OC)C(C)C)[C@@H](C)OC(=O)[C@H]([C@H](C)CC)NC(=O)[C@H](Cc2ccccc2)N(C)C(=O)[C@H](Cc2ccccc2)N2C(=O)[C@H](CC[C@H]2O)NC1=O.[Na+]` [Symplostatin 5], the Activity (in [1]; in experiment [2]; with Hepacivirus hominis; in [4]; in experiment [5]; in experiment [7]) was 100% in each case. The Activity in experiment [8] was determined as 100%; at Papain (Carica papaya), 100%; in the experiment listed under Homo sapiens, 53.4%; in experiment [10], 100%; in experiment [11] it was 100%; in experiment [12], 100%. Moreover, the Activity in [13] is 100%. In addition, the IC50 (usually the point on the concentration scale where inhibition reaches its midpoint) against Kallikrein-12 is less than 10 µM. The figures for the pIC50 in experiment [3] and in [6] were 6.1 and greater than 5, respectively. In [9], the inhibition result is “inactive”.
